{"source": "ChEMBL document CHEMBL4308915", "about": "“Synthesis of novel pyrazoline derivatives and the evaluation of death mechanisms involved in their antileukemic activity” (Bioorg Med Chem, 2019)", "key": {"K562 [1]": {"system": "K562", "experiment": "Cytotoxicity against human K562 cells assessed as reduction in cell viability after 72 hrs by MTT assay", "type": "functional, cell-based", "settings": "K562, 72 h"}, "Jurkat [2]": {"system": "Jurkat", "experiment": "Induction of apoptosis in human Jurkat cells at 30.08 uM after 12 hrs by Annexin-V FITC staining-based flow cytometry relative to control", "type": "functional"}, "K562 [3]": {"system": "K562", "experiment": "Induction of apoptosis in human K562 cells assessed as decrease in survivin level at 32 uM after 12 hrs by flow cytometric analysis relative to control", "type": "functional"}, "Jurkat [4]": {"system": "Jurkat", "experiment": "Induction of apoptosis in human Jurkat cells assessed as increase in Bax expression at 30.08 uM after 12 hrs by flow cytometric analysis relative to control", "type": "functional"}, "Jurkat [5]": {"system": "Jurkat", "experiment": "Induction of apoptosis in human Jurkat cells assessed as decrease in Bcl2 expression at 30.08 uM after 12 hrs by flow cytometric analysis relative to control", "set-up": "scale not given: the % may be the effect or the level left"}, "[6]": {"experiment": "Hemolytic activity in human RBC at 2 times IC50 relative to control", "type": "ADME, cell-based, Erythrocyte", "settings": "red blood cells (erythrocytes), read-out: Activity", "in_short": "(§1)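 RBC from healthy non-smoking volunteers incubated with increasing concentrations of the selected pyrazolines. Saline served as the 0% lysis control and distilled water as the 100% lysis control. Percent hemolysis calculated relative to these controls.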"}, "PBMC [7]": {"system": "PBMC", "experiment": "Cytotoxicity against human PBMC assessed as reduction in cell viability after 48 hrs by MTT assay", "type": "cell-based"}, "K562 [8]": {"system": "K562", "experiment": "Induction of apoptosis in human K562 cells at 32 uM after 12 hrs by Annexin-V FITC staining-based flow cytometry relative to control", "type": "functional"}, "Daudi [9]": {"system": "Daudi", "experiment": "Cytotoxicity against human Daudi cells assessed as reduction in cell viability after 48 hrs by MTT assay", "type": "functional, cell-based"}, "[10]": {"experiment": "Selectivity index, ratio of IC50 for human PBMC to IC50 for human Daudi cells after 24 hrs", "in_short": "(§2)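 MTT viability after 24 h exposure to 1-100µM; untreated control OD taken as 100%. IC50 by curve fitting in each line and in PBMC from six healthy donors (Ficoll-Hypaque). SI = IC50 PBMC / IC50 tumor line; SI ≥5 high, 2–5 moderate, <2 low.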"}, "K562 [11]": {"system": "K562", "experiment": "Induction of apoptosis in human K562 cells assessed as decrease in Bcl2 expression at 32 uM after 12 hrs by flow cytometric analysis relative to control", "type": "functional", "set-up": "scale not given: the % may be the effect or the level left"}, "B16-F10 [12]": {"system": "B16-F10", "experiment": "Cytotoxicity against mouse B16F10 cells assessed as reduction in cell viability after 72 hrs by MTT assay", "type": "functional, cell-based", "settings": "B16-F10, 72 h"}, "Jurkat (human)": {"system": "Jurkat (human)", "experiment": "Induction of apoptosis in human Jurkat cells assessed as increase in AIF release at 30.08 uM after 12 hrs by flow cytometric analysis relative to control"}, "K562 [13]": {"system": "K562", "experiment": "Cytotoxicity against human K562 cells assessed as reduction in cell viability after 24 hrs by MTT assay", "type": "functional, cell-based", "settings": "K562, 24 h", "in_short": "(§3)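 MTT viability after 24 h exposure. Cells seeded at 5x10^4 per well and tested at 1-100 µM. Optical density of untreated cells set as 100% viable. IC50 derived by curve fitting. PBMC from healthy non-smoking volunteers, isolated by Ficoll-Hypaque.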"}, "[14]": {"experiment": "Hemolytic activity in human RBC at 12 times IC50 relative to control", "type": "ADME, cell-based, Erythrocyte", "settings": "red blood cells (erythrocytes), read-out: Activity", "in_short": "as §1"}, "Homo sapiens": {"species": "Homo sapiens", "experiment": "(§4) Cytotoxicity against acute leukemia patient-derived bone marrow cells assessed as reduction in cell viability after 24 hrs", "type": "functional, cell-based", "in_short": "(§5)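 Mononuclear cells from acute leukemia patient samples (peripheral blood or bone marrow, taken before first treatment at diagnosis or relapse) isolated by Ficoll-Hypaque.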"}, "[15]": {"experiment": "as §4", "type": "functional, cell-based", "settings": "Homo sapiens", "in_short": "as §5"}, "B16-F10 [16]": {"system": "B16-F10", "experiment": "Cytotoxicity against mouse B16F10 cells assessed as reduction in cell viability after 48 hrs by MTT assay", "type": "functional, cell-based", "settings": "B16-F10, 48 h"}, "Daudi [17]": {"system": "Daudi", "experiment": "Cytotoxicity against human Daudi cells assessed as reduction in cell viability after 24 hrs by MTT assay", "type": "functional, cell-based", "in_short": "as §3"}, "Jurkat [18]": {"system": "Jurkat", "experiment": "Induction of apoptosis in human Jurkat cells assessed reduction in cells with intact mitochondrial membrane potential at 30.08 uM after 12 hrs by flow cytometric analysis relative to control", "type": "functional", "set-up": "scale not given: the % may be the effect or the level left"}, "Daudi [19]": {"system": "Daudi", "experiment": "Cytotoxicity against human Daudi cells assessed as reduction in cell viability after 72 hrs by MTT assay", "type": "functional, cell-based"}, "Jurkat [20]": {"system": "Jurkat", "experiment": "Induction of apoptosis in human Jurkat cells assessed as increase in caspase-3 expression at 30.08 uM after 12 hrs by flow cytometric analysis relative to control", "type": "functional"}, "Jurkat [21]": {"system": "Jurkat", "experiment": "Induction of DNA fragmentation in human Jurkat cells assessed as increase in ladder formation at 30.08 uM after 12 hrs by ethidium bromide staining based agarose gel electrophoresis method", "type": "functional, cell-based"}, "K562 [22]": {"system": "K562", "experiment": "Induction of apoptosis in human K562 cells assessed as increase in chromatin condensation at 32 uM by acridine orange/ethidium bromide staining-based fluorescence microscopic analysis", "type": "functional, cell-based"}, "K562 [23]": {"system": "K562", "experiment": "Induction of apoptosis in human K562 cells assessed as increase in membrane blebbing at 32 uM by acridine orange/ethidium bromide staining-based fluorescence microscopic analysis", "type": "functional, cell-based"}, "[24]": {"experiment": "Selectivity index, ratio of IC50 for human PBMC to IC50 for human Jurkat cells after 24 hrs", "type": "toxicity", "settings": "PBMC versus Jurkat cells, read-out: Ratio IC50", "in_short": "as §2"}, "K562 [25]": {"system": "K562", "experiment": "Induction of apoptosis in human K562 cells assessed as reduction in cells with intact mitochondrial membrane potential at 32 uM after 12 hrs by flow cytometric analysis relative to control", "type": "functional", "set-up": "scale not given: the % may be the effect or the level left"}, "[26]": {"experiment": "Hemolytic activity in human RBC at 15 times IC50 relative to control", "type": "ADME, cell-based, Erythrocyte", "settings": "red blood cells (erythrocytes), read-out: Activity", "in_short": "as §1"}, "K562 [27]": {"system": "K562", "experiment": "Induction of apoptosis in human K562 cells assessed as increase in caspase-3 expression at 32 uM after 12 hrs by flow cytometric analysis relative to control", "type": "functional"}, "Jurkat [28]": {"system": "Jurkat", "experiment": "Induction of apoptosis in human Jurkat cells assessed as increase in chromatin condensation at 30.08 uM by acridine orange/ethidium bromide staining-based fluorescence microscopic analysis", "type": "functional, cell-based"}, "K562 [29]": {"system": "K562", "experiment": "Cell cycle arrest in human K562 cells assessed as increase in accumulation at G0/G1 phase at 32 uM after 12 hrs by propidium iodide/RNAse staining based flow cytometric analysis relative to control", "type": "functional"}, "Jurkat [30]": {"system": "Jurkat", "experiment": "Antiproliferative activity against human Jurkat cells assessed as reduction in KI-67 expression at 30.08 uM after 12 hrs by flow cytometric analysis", "type": "functional, cell-based"}, "Jurkat [31]": {"system": "Jurkat", "experiment": "Cytotoxicity against human Jurkat cells assessed as reduction in cell viability after 48 hrs by MTT assay", "type": "functional, cell-based"}, "[32]": {"experiment": "Hemolytic activity in human RBC at 1 time IC50 relative to control", "type": "ADME, cell-based, Erythrocyte", "settings": "red blood cells (erythrocytes), read-out: Activity", "in_short": "as §1"}, "[33]": {"experiment": "Hemolytic activity in human RBC at 9 times IC50 relative to control", "type": "ADME, cell-based, Erythrocyte", "settings": "red blood cells (erythrocytes), read-out: Activity", "in_short": "as §1"}, "PBMC [34]": {"system": "PBMC", "experiment": "Cytotoxicity against human PBMC assessed as reduction in cell viability after 24 hrs by MTT assay", "type": "cell-based"}, "Jurkat [35]": {"system": "Jurkat", "experiment": "Induction of apoptosis in human Jurkat cells assessed as increase in loss of membrane integrity at 30.08 uM by acridine orange/ethidium bromide staining-based fluorescence microscopic analysis", "type": "functional, cell-based"}, "K562 [36]": {"system": "K562", "experiment": "Induction of apoptosis in human K562 cells assessed as increase in Bax expression at 32 uM after 12 hrs by flow cytometric analysis relative to control", "type": "functional"}, "K562 [37]": {"system": "K562", "experiment": "Antiproliferative activity against human K562 cells assessed as reduction in KI-67 expression at 32 uM after 12 hrs by flow cytometric analysis", "type": "functional, cell-based"}, "Jurkat [38]": {"system": "Jurkat", "experiment": "Induction of apoptosis in human Jurkat cells assessed as increase in membrane blebbing at 30.08 uM by acridine orange/ethidium bromide staining-based fluorescence microscopic analysis", "type": "functional, cell-based"}}, "note": "The source made the active and inactive calls. The rule behind the calls is not given here."}
{"smiles": "COc1cc(C2=NN(C(C)=O)C(c3ccc(Br)cc3)C2)cc(OC)c1OC", "note": "(stereo not given)", "values": [{"measurement": "IC50", "setting": "K562 [1]", "value": 15.1, "unit": "µM"}, {"measurement": "Activity", "setting": "Jurkat [2]", "value": 24.6, "unit": "%"}, {"measurement": "Activity", "setting": "K562 [3]", "value": 21.2, "unit": "%"}, {"measurement": "Activity", "setting": "Jurkat [4]", "value": 101.4, "unit": "%"}, {"measurement": "Activity", "setting": "Jurkat [5]", "value": 12.9, "unit": "%"}, {"measurement": "hemolysis at 2 times IC50", "setting": "[6]", "value": 1.3, "unit": "%"}, {"measurement": "IC50", "setting": "PBMC [7]", "value": 287, "unit": "µM"}, {"measurement": "Activity", "setting": "K562 [8]", "value": 25, "unit": "%"}, {"measurement": "IC50", "setting": "Daudi [9]", "value": 34.8, "unit": "µM"}, {"measurement": "Ratio IC50", "setting": "[10]", "value": 6.8}, {"measurement": "Activity", "setting": "K562 [11]", "value": 13.4, "unit": "%"}, {"measurement": "IC50", "setting": "B16-F10 [12]", "value": 62.5, "unit": "µM"}, {"measurement": "Activity", "setting": "Jurkat (human)", "value": 33.2, "unit": "%"}, {"measurement": "IC50", "setting": "K562 [13]", "value": 32, "unit": "µM"}, {"measurement": "hemolysis at 12 times IC50", "setting": "[14]", "value": 12.9, "unit": "%"}, {"measurement": "Activity", "setting": "Homo sapiens", "value": "Dose-dependent effect"}, {"measurement": "IC50", "setting": "[15]", "value": "31 to 98.2", "unit": "µM"}, {"measurement": "IC50", "setting": "B16-F10 [16]", "value": 72.7, "unit": "µM"}, {"measurement": "IC50", "setting": "Daudi [17]", "value": 49.8, "unit": "µM"}, {"measurement": "Activity", "setting": "Jurkat [18]", "value": 32.9, "unit": "%"}, {"measurement": "IC50", "setting": "Daudi [19]", "value": 33, "unit": "µM"}, {"measurement": "Activity", "setting": "Jurkat [20]", "value": 128.3, "unit": "%"}, {"measurement": "Activity", "setting": "Jurkat [21]", "value": "Active"}, {"measurement": "Activity", "setting": "K562 [22]", "value": "Active"}, {"measurement": "Activity", "setting": "K562 [23]", "value": "Active"}, {"measurement": "selectivity ratio at 24 h", "setting": "[24]", "value": 10.6}, {"measurement": "Activity", "setting": "K562 [25]", "value": 25.3, "unit": "%"}, {"measurement": "hemolysis at 15 times IC50", "setting": "[26]", "value": 15.8, "unit": "%"}, {"measurement": "Activity", "setting": "K562 [27]", "value": 20, "unit": "%"}, {"measurement": "Activity", "setting": "Jurkat [28]", "value": "Active"}, {"measurement": "Activity", "setting": "K562 [29]", "value": 8, "unit": "%"}, {"measurement": "Activity", "setting": "Jurkat [30]", "value": "Active"}, {"measurement": "IC50", "setting": "Jurkat [31]", "value": 17.2, "unit": "µM"}, {"measurement": "hemolysis at 1 times IC50", "setting": "[32]", "value": 0.9, "unit": "%"}, {"measurement": "hemolysis at 9 times IC50", "setting": "[33]", "value": 6, "unit": "%"}, {"measurement": "IC50", "setting": "PBMC [34]", "value": 340, "unit": "µM"}, {"measurement": "Activity", "setting": "Jurkat [35]", "value": "Active"}, {"measurement": "Activity", "setting": "K562 [36]", "value": 15.8, "unit": "%"}, {"measurement": "Activity", "setting": "K562 [37]", "value": "Active"}, {"measurement": "Activity", "setting": "Jurkat [38]", "value": "Active"}]}
